ChEMBL document CHEMBL1800050, “A new class of phenazines with activity against a chloroquine resistant Plasmodium falciparum strain and antimicrobial activity” (J Med Chem, 2011)
The source made the active and inactive calls. The rule behind the calls is not given here.

Legend:
Plasmodium falciparum [1] = assay: Antimalarial activity against chloroquine-sensitive Plasmodium falciparum NF54 infected in human erythrocytes assessed as reduction of parasitemia level at 3 uM after 4 days by Geimsa staining based light microscopic analysis (reference value: 2.73 +/- 0.16%); type: functional; parameters: scale not given: the % may be the effect or the level left
Plasmodium falciparum [2] = assay: Antimalarial activity against chloroquine-sensitive Plasmodium falciparum NF54 infected in human erythrocytes assessed as reduction of parasitemia level at 3 uM after 2 days by Geimsa staining based light microscopic analysis (reference value: 1.21 +/- 0.12%); type: functional; parameters: scale not given: the % may be the effect or the level left
Plasmodium falciparum [3] = assay: Antimalarial activity against chloroquine-sensitive Plasmodium falciparum NF54 infected in human erythrocytes assessed as inhibition of parasite growth after 72 hrs by Geimsa staining based light microscopic analysis; type: functional, organism-based; settings: NF54, 72 h
Plasmodium falciparum [4] = assay: Antimalarial activity against chloroquine-sensitive Plasmodium falciparum NF54 infected in human erythrocytes assessed as reduction of parasitemia level at 3 uM after 1 day by Geimsa staining based light microscopic analysis (reference value: 0.97 +/- 0.1%); type: functional; parameters: scale not given: the % may be the effect or the level left
Plasmodium falciparum [5] = assay: Antimalarial activity against chloroquine-sensitive Plasmodium falciparum NF54 infected in human erythrocytes assessed as reduction of parasitemia level at 3 uM after 3 days by Geimsa staining based light microscopic analysis (reference value: 2.55 +/- 0.21%); type: functional; parameters: scale not given: the % may be the effect or the level left
Plasmodium falciparum [6] = assay: Antimalarial activity against chloroquine-sensitive Plasmodium falciparum NF54 infected in human erythrocytes assessed as reduction of parasitemia level at 20 uM after 1 day by Geimsa staining based light microscopic analysis (reference value: 0.97 +/- 0.1%); type: functional; parameters: scale not given: the % may be the effect or the level left
Plasmodium berghei [7] = assay: Antimalarial activity against […] Plasmodium berghei ANKA infected in C57BL/6 mouse assessed as protection against cerebral malaria at 100 mg/kg, ip administered 3 to 9 days post infection by Geimsa staining based microscopic analysis; type: functional, organism-based; parameters: dose 100 mg/kg
How it was run: (§1)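 Infected C57BL/6 mice were followed over time for blood parasitemia and for survival, with a chloroquine-treated group as reference. Death from cerebral malaria and later death from anemia were recorded separately.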

Mus musculus [8] = assay: Toxicity in […] Plasmodium berghei ANKA infected C57BL/6 mouse assessed as mortality with anemia at 100 mg/kg, ip administered 3 to 9 days post infection measured on day 10; type: organism-based; parameters: dose 100 mg/kg, route intraperitoneal; settings: in vivo; how it was run: as §1
Plasmodium falciparum [9] = assay: Antimalarial activity against chloroquine-sensitive Plasmodium falciparum NF54 infected in human erythrocytes assessed as reduction of parasitemia level at 20 uM after 4 days by Geimsa staining based light microscopic analysis (reference value: 2.73 +/- 0.16%); type: functional; parameters: scale not given: the % may be the effect or the level left
Plasmodium berghei [10] = assay: Antimalarial activity against […] Plasmodium berghei ANKA infected in C57BL/6 mouse assessed as clearance of parasite from blood of mouse at 100 mg/kg, ip administered 3 to 9 days post infection by Geimsa staining based microscopic analysis; type: functional, organism-based; parameters: dose 100 mg/kg; how it was run: as §1
Plasmodium falciparum [11] = assay: Antimalarial activity against chloroquine-sensitive Plasmodium falciparum NF54 infected in human erythrocytes assessed as reduction of parasitemia level at 20 uM after 3 days by Geimsa staining based light microscopic analysis (reference value: 2.55 +/- 0.21%); type: functional; parameters: scale not given: the % may be the effect or the level left
Plasmodium falciparum [12] = assay: Antimalarial activity against chloroquine-sensitive Plasmodium falciparum NF54 infected in human erythrocytes assessed as reduction of parasitemia level at 20 uM after 2 days by Geimsa staining based light microscopic analysis (reference value: 1.21 +/- 0.12%); type: functional; parameters: scale not given: the % may be the effect or the level left
Plasmodium falciparum [13] = assay: Antimalarial activity against chloroquine-sensitive Plasmodium falciparum NF54 infected in human erythrocytes assessed as inhibition of parasite growth at 2.5 to 10 uM after 72 hrs by Geimsa staining based light microscopic analysis; type: functional, organism-based
Plasmodium falciparum [14] = assay: Antimalarial activity against chloroquine-sensitive Plasmodium falciparum NF54 infected in human erythrocytes assessed as reduction of parasitemia level at 10 uM after 2 days by Geimsa staining based light microscopic analysis (reference value: 1.21 +/- 0.12%); type: functional; parameters: scale not given: the % may be the effect or the level left
Plasmodium falciparum [15] = assay: Antimalarial activity against chloroquine-sensitive Plasmodium falciparum NF54 infected in human erythrocytes assessed as reduction of parasitemia level at 10 uM after 3 days by Geimsa staining based light microscopic analysis (reference value: 2.55 +/- 0.21%); type: functional; parameters: scale not given: the % may be the effect or the level left
Plasmodium falciparum [16] = assay: Antimalarial activity against chloroquine-sensitive Plasmodium falciparum NF54 infected in human erythrocytes assessed as reduction of parasitemia level at 10 uM after 1 day by Geimsa staining based light microscopic analysis (reference value: 0.97 +/- 0.1%); type: functional; parameters: scale not given: the % may be the effect or the level left
Plasmodium falciparum [17] = assay: Antimalarial activity against chloroquine-sensitive Plasmodium falciparum NF54 infected in human erythrocytes assessed as reduction of parasitemia level at 10 uM after 4 days by Geimsa staining based light microscopic analysis (reference value: 2.73 +/- 0.16%); type: functional; parameters: scale not given: the % may be the effect or the level left
Plasmodium berghei [18] = assay: Antimalarial activity against […] Plasmodium berghei ANKA infected in C57BL/6 mouse assessed as clearance of parasite from blood of mouse at 150 mg/kg, ip administered 3 to 9 days post infection measured on day 5 to 7 by Geimsa staining based microscopic analysis; type: functional, organism-based; parameters: dose 150 mg/kg; how it was run: as §1
Plasmodium berghei [19] = assay: Antimalarial activity against […] Plasmodium berghei ANKA infected in C57BL/6 mouse assessed as clearance of parasite from blood of mouse at 80 mg/kg, ip administered 3 to 9 days post infection by Geimsa staining based microscopic analysis; type: functional, organism-based; parameters: dose 80 mg/kg; how it was run: as §1
Plasmodium berghei [20] = assay: Antimalarial activity against […] Plasmodium berghei ANKA infected in C57BL/6 mouse assessed as protection against cerebral malaria at 80 mg/kg, ip administered 3 to 9 days post infection by Geimsa staining based microscopic analysis; type: functional, organism-based; parameters: dose 80 mg/kg; how it was run: as §1
Mus musculus [21] = assay: Toxicity in […] Plasmodium berghei ANKA infected C57BL/6 mouse assessed as mortality with anemia at 80 mg/kg, ip administered 3 to 9 days post infection measured on day 10; type: organism-based; parameters: dose 80 mg/kg, route intraperitoneal; settings: in vivo; how it was run: as §1
Plasmodium berghei [22] = assay: Antimalarial activity against […] Plasmodium berghei ANKA infected in C57BL/6 mouse assessed as clearance of parasite from blood of mouse at 25 mg/kg, ip administered 3 to 9 days post infection by Geimsa staining based microscopic analysis; type: functional, organism-based; parameters: dose 25 mg/kg; how it was run: as §1
Plasmodium falciparum [23] = assay: Antimalarial activity against chloroquine-sensitive Plasmodium falciparum NF54 infected in human erythrocytes assessed as reduction of parasitemia level at 0.032 uM after 2 days by Geimsa staining based light microscopic analysis (reference value: 1.21 +/- 0.12%); type: functional; parameters: scale not given: the % may be the effect or the level left
Plasmodium falciparum [24] = assay: Antimalarial activity against chloroquine-sensitive Plasmodium falciparum NF54 infected in human erythrocytes assessed as reduction of parasitemia level at 0.032 uM after 1 day by Geimsa staining based light microscopic analysis (reference value: 0.97 +/- 0.1%); type: functional; parameters: scale not given: the % may be the effect or the level left
Plasmodium falciparum [25] = assay: Antimalarial activity against chloroquine-sensitive Plasmodium falciparum NF54 infected in human erythrocytes assessed as reduction of parasitemia level at 0.032 uM after 4 days by Geimsa staining based light microscopic analysis (reference value: 2.73 +/- 0.16%); type: functional; parameters: scale not given: the % may be the effect or the level left
Plasmodium falciparum [26] = assay: Antimalarial activity against chloroquine-sensitive Plasmodium falciparum NF54 infected in human erythrocytes assessed as reduction of parasitemia level at 0.032 uM after 3 days by Geimsa staining based light microscopic analysis (reference value: 2.55 +/- 0.21%); type: functional; parameters: scale not given: the % may be the effect or the level left

Oc1c(-c2cc3nc4ccccc4nc3c3ccccc23)ccc2ccccc12
Activity (Plasmodium falciparum [1]): 0%
Activity (Plasmodium falciparum [2]): 0.11%
IC50 (Plasmodium falciparum [3]): 0.88 µM
Activity (Plasmodium falciparum [4]): 0.27%
Activity (Plasmodium falciparum [5]): 0.02%

Oc1ccc2ccccc2c1-c1cc2nc3ncccc3nc2c2ccccc12
Activity (Plasmodium falciparum [6]): 0.04%
Activity (Plasmodium berghei [7]): Active
Activity (Mus musculus [8]): Toxic
Activity (Plasmodium falciparum [9]): 0%
IC50 (Plasmodium falciparum [3]): 5.23 µM
Activity (Plasmodium berghei [10]): inactive
Activity (Plasmodium falciparum [11]): 0%
Activity (Plasmodium falciparum [12]): 0%

O=C(O)c1cnc2cc(-c3c(O)ccc4ccccc34)c3ccccc3c2n1
inhibition (Plasmodium falciparum [13]): inactive

Nc1nnc2cc(-c3c(O)ccc4ccccc34)c3ccccc3c2n1
inhibition (Plasmodium falciparum [13]): inactive

O=C(O)c1cnc2cc(-c3ccc4ccccc4c3O)c3ccccc3c2n1
inhibition (Plasmodium falciparum [13]): inactive

Oc1ccc2ccccc2c1-c1cc2c(c3ccccc13)=NC1(CCCCC1)N=2
inhibition (Plasmodium falciparum [13]): inactive

O/N=C1/C=C(c2c(O)ccc3ccccc23)c2ccccc2/C1=N/O
Activity (Plasmodium falciparum [14]): 0.2%
Activity (Plasmodium falciparum [15]): 0.04%
Activity (Plasmodium falciparum [16]): 0.94%
IC50 (Plasmodium falciparum [3]): 3.73 µM
Activity (Plasmodium falciparum [17]): 0%

Oc1ccc2ccccc2c1-c1cc2nc3cc(Cl)c(Cl)cc3nc2c2ccccc12
Activity (Plasmodium falciparum [6]): 0.14%
Activity (Plasmodium berghei [7]): Active
Activity (Mus musculus [8]): Toxic
Activity (Plasmodium falciparum [9]): 0%
IC50 (Plasmodium falciparum [3]): 5.05 µM
Activity (Plasmodium berghei [10]): inactive
Activity (Plasmodium falciparum [11]): 0%
Activity (Plasmodium falciparum [12]): 0.01%

Oc1c(-c2cc3nc4ncccc4nc3c3ccccc23)ccc2ccccc12
inhibition (Plasmodium falciparum [13]): inactive

Oc1ccc2cc(Br)ccc2c1-c1cc2nc3ccccc3nc2c2ccc(Br)cc12
Activity (Plasmodium falciparum [14]): 0.01%
Activity (Plasmodium falciparum [15]): 0%
Activity (Plasmodium falciparum [16]): 0.14%
IC50 (Plasmodium falciparum [3]): 0.64 µM
Activity (Plasmodium falciparum [17]): 0%
Activity (Plasmodium berghei [18]): Active

Oc1ccc2ccccc2c1-c1cc2nc3c(O)nc(S)nc3nc2c2ccccc12
inhibition (Plasmodium falciparum [13]): inactive

Oc1ccc2ccccc2c1-c1cc2nc3ccccc3nc2c2ccccc12
Activity (Plasmodium falciparum [6]): 0.23%
Activity (Plasmodium berghei [19]): inactive
Activity (Plasmodium berghei [20]): Active
Activity (Mus musculus [21]): Toxic
Activity (Plasmodium falciparum [9]): 0%
IC50 (Plasmodium falciparum [3]): 4.11 µM
Activity (Plasmodium falciparum [11]): 0.02%
Activity (Plasmodium falciparum [12]): 0.07%

O=C1C=C(c2ccc3ccccc3c2O)c2ccccc2C1=O
inhibition (Plasmodium falciparum [13]): inactive

Oc1c(-c2cc3nc4c(O)nc(S)nc4nc3c3ccccc23)ccc2ccccc12
inhibition (Plasmodium falciparum [13]): inactive

Oc1c(-c2cc3nc4cc(Cl)c(Cl)cc4nc3c3ccccc23)ccc2ccccc12
Activity (Plasmodium falciparum [1]): 0%
Activity (Plasmodium falciparum [2]): 0.15%
IC50 (Plasmodium falciparum [3]): 0.51 µM
Activity (Plasmodium falciparum [4]): 0.17%
Activity (Plasmodium falciparum [5]): 0%

CCN(CC)CCCC(C)Nc1ccnc2cc(Cl)ccc12 (stereo not drawn) [CHLOROQUINE]
Activity (Plasmodium berghei [22]): inactive
Activity (Plasmodium falciparum [23]): 0%
Activity (Plasmodium falciparum [24]): 0.06%
Activity (Plasmodium falciparum [25]): 0%
Activity (Plasmodium falciparum [26]): 0%
